In ChEMBL document CHEMBL2417528, “Synthesis and anticancer activity evaluation of a series of [1,2,4]triazolo[1,5-a]pyridinylpyridines in vitro and in vivo” (Eur J Med Chem, 2013):
pIC50: −log10 of the molar value. Active and inactive are the calls of the source. The calls are words filed in the database; no cut-off is given here.

Legend:
MCF7 = experiment: Antiproliferative activity against human MCF7 cells after 48 hrs by MTT assay; assay type: functional, cell-based; conditions: MCF7, 48 h
How it was run: (§1)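 Cells seeded at 3000–5000 per well in DMEM with 10% FBS and preincubated 24 h at 37 °C. Cell numbers were titrated so controls stay in exponential growth, then 48 h drug exposure. MTT added for 4 h, formazan pelleted by centrifugation and dissolved in DMSO, OD read at 490 nm. IC50 calculated from inhibition ratios, mean of three separate experiments in triplicate.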

HCT-116 [1] = experiment: Antiproliferative activity against human HCT116 cells after 48 hrs by MTT assay; assay type: functional, cell-based; conditions: HCT-116, 48 h; how it was run: as §1
[2] = Antiproliferative activity against human U87MG cells after 48 hrs by MTT assay; assay type: functional, cell-based, U-87MG ATCC; conditions: U-87 MG; how it was run: as §1
HCT-116 [3] = experiment: Inhibition of PI3K in human HCT116 cells assessed as reduction of AKT phosphorylation at Ser473 at 10 uM after 1 hr by Western blot analysis; assay type: cell-based
How it was run: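 HCT-116 cells seeded at 1 × 10⁶ per well in DMEM with 10% FBS and grown 16 h at 37 °C. Treated 1 h at 37 °C at […] or with DMSO. Cells washed in ice-cold PBS, lysed, and clarified at 12,000 rpm for 20 min at 4 °C. Protein quantified by BCA, run on SDS-PAGE, transferred to nitrocellulose, and probed for AKT and p-Ser473 AKT.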

Mus musculus [4] = experiment: Toxicity in mouse S180 cells xenografted mouse assessed as mortality at 20 mg/kg, po; assay type: organism-based, CCRF S-180; design: dose 20 mg/kg, route oral; conditions: in vivo
CCRF S-180 [5] = experiment: Antitumor activity against mouse S180 cells xenografted in mouse assessed as inhibition of tumor growth at 5 mg/kg, po qd for 10 days relative to control; assay type: functional; conditions: CCRF S-180, 240 h
How it was run: (§2)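 Mice bearing sarcoma S-180 randomized into three groups of 6. Compound in DMSO/PEG400/5% glucose (10:60:30) given orally once daily for 10 days at 1 or 5 mg/kg. The solvent group received the same volume of vehicle. Mice sacrificed on Day 11, tumors weighed, and tumor-weight inhibitory ratio calculated versus the solvent group.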

Mus musculus [6] = experiment: Toxicity in mouse S180 cells xenografted mouse assessed as change on body weight at 1 mg/kg, po qd for 10 days; assay type: organism-based, CCRF S-180; design: dose 1 mg/kg, route oral; conditions: in vivo, 240 h
How it was run: (§3)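 S-180 tumor-bearing mice (6 per group) dosed orally once daily for 10 days at 1 or 5 mg/kg in DMSO/PEG400/5% glucose (10:60:30), with a vehicle solvent group. Body weights recorded daily. Animals sacrificed on Day 11.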

Mus musculus [7] = experiment: Toxicity in mouse S180 cells xenografted mouse assessed as change on body weight at 5 mg/kg, po qd for 10 days; assay type: organism-based, CCRF S-180; design: dose 5 mg/kg, route oral; conditions: in vivo, 240 h; how it was run: as §3
CCRF S-180 [8] = experiment: Antitumor activity against mouse S180 cells xenografted in mouse assessed as inhibition of tumor growth at 1 mg/kg, po qd for 10 days relative to control; assay type: functional; conditions: CCRF S-180, 240 h; how it was run: as §2

Row | Structure (SMILES) | pIC50 (MCF7) | pIC50 (HCT-116 [1]) | pIC50 [2] | inhibition (HCT-116 [3]) | Activity (Mus musculus [4]) | inhibition in vivo at 5 mg/kg (CCRF S-180 [5]) | Activity (Mus musculus [6]) | Activity (Mus musculus [7]) | inhibition in vivo at 1 mg/kg (CCRF S-180 [8])
1 | COc1ncc(-c2ccn3nc(N)nc3c2)cc1NS(=O)(=O)c1ccc(F)cc1 | 6.04 | 6.09 | 5.75 | Active | Toxic | – | – | – | –
2 | COc1ncc(-c2ccn3nc(NC(C)=O)nc3c2)cc1NS(=O)(=O)c1ccc(C)cc1 | 5.87 | 5.86 | 5.69 | – | – | – | – | – | –
3 | Cn1c(=O)n(-c2ccc(C(C)(C)C#N)cc2)c2c3cc(-c4cnc5ccccc5c4)ccc3ncc21 [DACTOLISIB] | 6.14 | 5.94 | 5.88 | – | – | – | – | – | –
4 | CC(=O)Nc1nc2ccc(-c3cnc(Cl)c(NS(=O)(=O)c4ccc(F)cc4)c3)cn2n1 | 4.70 | 5.03 | 5.16 | – | – | – | – | – | –
5 | COc1ncc(-c2ccc3nc(NC(C)=O)nn3c2)cc1NS(=O)(=O)C1CC1 | 5.79 | 5.65 | 5.43 | – | – | – | – | – | –
6 | COc1ncc(-c2ccc3nc(NC(C)=O)nn3c2)cc1NS(=O)(=O)c1ccc(F)cc1F | 6.06 | 6.13 | 5.70 | – | – | – | – | – | –
7 | O=C(Nc1nc2ccc(-c3cnc(Cl)c(NS(=O)(=O)c4ccc(F)cc4)c3)cn2n1)C1CC1 | < 4.22 | 5.00 | 4.96 | – | – | – | – | – | –
8 | COc1ncc(-c2ccn3nc(NC(C)=O)nc3c2)cc1NS(=O)(=O)c1ccc(F)cc1 | 5.76 | 5.88 | 5.62 | – | – | – | – | – | –
9 | CC(=O)Nc1nc2ccc(-c3cnc(Cl)c(NS(=O)(=O)c4ccc(F)cc4)c3)cc2s1 | 6.64 | – | – | Active | – | – | – | – | –
10 | COc1ncc(-c2ccc3nc(NC(C)=O)nn3c2)cc1NS(=O)(=O)c1ccc(F)cc1 | 6.08 | 6.07 | 5.74 | Active | Non-toxic | 75.8% | Non-toxic | < 90% | 20%

Second part, led by results:

Row | pIC50 (MCF7) | pIC50 (HCT-116 [1]) | Structure (SMILES) | pIC50 [2] | inhibition (HCT-116 [3]) | Activity (Mus musculus [4]) | inhibition in vivo at 5 mg/kg (CCRF S-180 [5]) | Activity (Mus musculus [6]) | Activity (Mus musculus [7]) | inhibition in vivo at 1 mg/kg (CCRF S-180 [8])
11 | 4.90 | 5.06 | COc1ncc(-c2ccc3nc(NCC(=O)O)nn3c2)cc1NS(=O)(=O)c1ccc(F)cc1 | 5.01 | – | – | – | – | – | –
12 | 5.87 | 5.03 | CCOCCNc1nc2ccc(-c3cnc(OC)c(NS(=O)(=O)c4ccc(F)cc4)c3)cn2n1 | 5.09 | – | – | – | – | – | –
13 | 5.60 | 5.31 | CNC(=O)CNc1nc2ccc(-c3cnc(OC)c(NS(=O)(=O)c4ccc(F)cc4)c3)cn2n1 | 5.14 | – | – | – | – | – | –
14 | 5.70 | 6.13 | COc1ncc(-c2ccc3nc(NC(C)=O)nn3c2)cc1NS(=O)(=O)c1ccc(Cl)cc1 | 5.68 | – | – | – | – | – | –
15 | 5.91 | 5.88 | COc1ncc(-c2ccn3nc(NC(C)=O)nc3c2)cc1NS(=O)(=O)c1ccc(Cl)cc1 | 5.67 | – | – | – | – | – | –
16 | 5.59 | 5.76 | COc1ncc(-c2ccc3nc(NC(=O)C4CC4)nn3c2)cc1NS(=O)(=O)c1ccc(F)cc1 | 5.31 | – | – | – | – | – | –
17 | 5.81 | 5.47 | COc1ncc(-c2ccc3nc(N)nn3c2)cc1NS(=O)(=O)c1ccc(C)cc1 | 5.60 | – | – | – | – | – | –
18 | 5.74 | 5.60 | COc1ncc(-c2ccc3nc(N)nn3c2)cc1NS(=O)(=O)c1ccc(Cl)cc1 | 5.51 | – | – | – | – | – | –
19 | 5.62 | 5.34 | COCCNc1nc2ccc(-c3cnc(OC)c(NS(=O)(=O)c4ccc(F)cc4)c3)cn2n1 | 5.19 | – | – | – | – | – | –
20 | 5.71 | 5.53 | COc1ncc(-c2ccc3nc(N)nn3c2)cc1NS(=O)(=O)c1ccc(F)cc1 | 5.40 | – | – | – | – | – | –
21 | 5.36 | 5.36 | CCOC(=O)CNc1nc2ccc(-c3cnc(OC)c(NS(=O)(=O)c4ccc(F)cc4)c3)cn2n1 | 5.10 | – | – | – | – | – | –
22 | 5.08 | 5.21 | COc1ncc(-c2ccc3nc(NCC(N)=O)nn3c2)cc1NS(=O)(=O)c1ccc(F)cc1 | 5.24 | – | – | – | – | – | –
23 | 5.49 | 5.58 | CC(=O)Nc1nc2ccc(-c3cnc(Cl)c(NS(=O)(=O)c4ccc(C)cc4)c3)cn2n1 | 5.42 | – | – | – | – | – | –
24 | 6.09 | 6.22 | COc1ncc(-c2ccc3nc(NC(C)=O)nn3c2)cc1NS(=O)(=O)c1ccc(C)cc1 | 5.80 | – | – | – | – | – | –
